Source: ChEMBL document CHEMBL4024747, “Design, Synthesis, and Biological Activities of Vibsanin B Derivatives: A New Class of HSP90 C-Terminal Inhibitors” (J Med Chem, 2017)
The source made the active and inactive calls. The calls are words filed in the database; no cut-off is given here.

Legend:
MCF7 = experiment: Antiproliferative activity against human MCF7 cells assessed as reduction in cell viability after 48 hrs by MTT assay; format: functional, cell-based; settings: MCF7, 48 h
MDA-MB-468 = experiment: Antiproliferative activity against human MDA-MB-468 cells assessed as reduction in cell viability after 48 hrs by MTT assay; format: functional, cell-based; settings: MDA-MB-468, 48 h
SK-BR-3 = experiment: Antiproliferative activity against human SKBR3 cells assessed as reduction in cell viability after 48 hrs by MTT assay; format: functional, cell-based; settings: SK-BR-3, 48 h
[1] = molecular target: Heat shock protein HSP 90-beta (Homo sapiens) (UniProt P08238); experiment: Inhibition of recombinant human Biotin-labeled N-terminal His/Avi-tagged HSP90beta C-terminal domain (527 to 724 residues) expressed in Escherichia coli interaction with GST-tagged Cyp40 at 1 to 100 uM after 30 mins by Alphascreen assay
Chain of Heat shock protein HSP 90-beta (Homo sapiens) (P08238 whole entry, the tested form may be a part): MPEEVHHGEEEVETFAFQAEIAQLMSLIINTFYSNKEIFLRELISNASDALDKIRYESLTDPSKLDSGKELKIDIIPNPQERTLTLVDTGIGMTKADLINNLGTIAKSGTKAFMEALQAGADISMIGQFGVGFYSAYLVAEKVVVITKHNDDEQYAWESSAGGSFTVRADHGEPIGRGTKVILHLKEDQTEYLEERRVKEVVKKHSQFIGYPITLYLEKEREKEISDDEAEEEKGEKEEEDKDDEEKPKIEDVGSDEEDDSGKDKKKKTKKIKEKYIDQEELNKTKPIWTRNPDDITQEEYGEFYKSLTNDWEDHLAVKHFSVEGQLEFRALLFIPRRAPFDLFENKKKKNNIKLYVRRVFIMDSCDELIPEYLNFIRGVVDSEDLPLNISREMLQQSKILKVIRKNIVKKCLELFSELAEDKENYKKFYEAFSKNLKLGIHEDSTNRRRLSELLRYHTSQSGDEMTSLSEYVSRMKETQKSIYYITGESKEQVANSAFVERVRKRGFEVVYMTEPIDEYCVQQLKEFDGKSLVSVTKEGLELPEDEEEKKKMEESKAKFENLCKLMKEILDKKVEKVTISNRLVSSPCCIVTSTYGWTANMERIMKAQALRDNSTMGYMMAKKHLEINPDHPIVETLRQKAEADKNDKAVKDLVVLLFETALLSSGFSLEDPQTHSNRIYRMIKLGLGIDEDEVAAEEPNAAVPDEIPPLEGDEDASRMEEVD
How it was run: (§1)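 AlphaScreen assay: biotin-labelled HSP90β C-terminus (aa 527–724) mixed with GST-Cyp40 and compound (1–100 μM; novobiocin 500 μM) for 30 min at room temperature. Glutathione acceptor beads added for 30 min, then streptavidin donor beads for 10 min. Excitation at 680 nm, emission read at 520–620 nm; percent activity calculated against enzyme and background wells.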

[2] = molecular target: Heat shock protein HSP 90-alpha (Homo sapiens) (UniProt P07900); experiment: Inhibition of FITC-geldanamycin binding to human FLAG-tagged HSP90alpha N-terminal domain
[3] = molecular target: Heat shock protein HSP 90-beta (Homo sapiens) (UniProt P08238); experiment: Inhibition of FITC-geldanamycin binding to human FLAG-tagged HSP90beta N-terminal domain
SMMC-7721 = experiment: Antiproliferative activity against human SMMC7721 cells assessed as reduction in cell viability after 48 hrs by MTT assay; format: functional, cell-based; settings: SMMC-7721, 48 h
A549 = experiment: Antiproliferative activity against human A549 cells assessed as reduction in cell viability after 48 hrs by MTT assay; format: functional, cell-based; settings: A549, 48 h
HL-60 = experiment: Antiproliferative activity against human HL60 cells assessed as reduction in cell viability after 48 hrs by MTT assay; format: functional, cell-based; settings: HL-60, 48 h
SW480 = experiment: Antiproliferative activity against human SW480 cells assessed as reduction in cell viability after 48 hrs by MTT assay; format: functional, cell-based; settings: SW480, 48 h
Oryctolagus cuniculus = species: Oryctolagus cuniculus; experiment: Inhibition of HSP90 in rabbit reticulocyte lysate assessed as decrease in HSP90-dependant refolding of firefly luciferase at 10 uM after 30 mins by luciferase gene based assay
How it was run: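 Firefly luciferase heat-denatured at 41 °C for 10 min, then added with rabbit reticulocyte lysate to compounds at 10 μM. Renaturation at room temperature for 3 h; luciferin substrate added and luminescence read. Refolding expressed relative to DMSO; novobiocin at 500 μM as reference. Three independent experiments.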

HepG2 = experiment: Antiproliferative activity against human HepG2 cells assessed as reduction in cell viability after 48 hrs by MTT assay; format: functional, cell-based; settings: HepG2, 48 h
AGS = experiment: Antiproliferative activity against human AGS cells assessed as reduction in cell viability after 48 hrs by MTT assay; format: functional, cell-based
Huh-7 = experiment: Antiproliferative activity against human HuH7 cells assessed as reduction in cell viability after 48 hrs by MTT assay; format: functional, cell-based; settings: Huh-7, 48 h
HeLa = experiment: Antiproliferative activity against human HeLa cells assessed as reduction in cell viability after 48 hrs by MTT assay; format: functional, cell-based
BT-474 [4] = experiment: Antiproliferative activity against human BT474 cells assessed as reduction in cell viability after 48 hrs by MTT assay; format: functional, cell-based; settings: BT-474, 48 h
BEAS-2B = experiment: Cytotoxicity against human BEAS2B cells assessed as reduction in cell viability after 48 hrs by MTT assay; format: cell-based
Danio rerio = species: Danio rerio; experiment: Toxicity in 3 days post fertilized zebrafish embryo assessed as changes in embryonic phenotypes at 4 to 16 uM after 12 hrs; settings: in vivo
[5] = molecular target: Heat shock protein HSP 90-beta (Homo sapiens) (UniProt P08238); experiment: Inhibition of recombinant human Biotin-labeled N-terminal His/Avi-tagged HSP90beta C-terminal domain (527 to 724 residues) expressed in Escherichia coli interaction with GST-tagged Cyp40 at 100 uM after 30 mins by Alphascreen assay; how it was run: as §1
[6] = molecular target: T1, Heat shock protein HSP90 (Homo sapiens) (UniProt P07900+P08238); experiment: Inhibition of HSP90 in human BT474 cells assessed as decrease in c-Raf protein expression at 1.25 to 5 uM after 24 hrs by Western blot analysis; format: cell-based
[7] = molecular target: T1, Heat shock protein HSP90 (Homo sapiens); experiment: Inhibition of HSP90 in human BT474 cells assessed as decrease in Her2 protein expression at 1.25 to 5 uM after 24 hrs by Western blot analysis; format: cell-based
How it was run: (§2)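 BT474 cells lysed directly in 2× Laemmli buffer; proteins resolved on 12% acrylamide gel and transferred to PVDF. Blocked overnight at 4 °C in 5% skim milk, then probed 1 h at room temperature with antibodies to HER2, pAkt, CDK4, HSP90, HSP70 and HSP27. Chemiluminescent detection with β-actin as loading control; run in triplicate.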

[8] = molecular target: T1, Heat shock protein HSP90 (Homo sapiens); experiment: Inhibition of HSP90 in human BT474 cells assessed as decrease in p-Akt expression at 1.25 to 5 uM after 24 hrs by Western blot analysis; format: cell-based; how it was run: as §2
[9] = molecular target: T1, Heat shock protein HSP90 (Homo sapiens); experiment: Inhibition of HSP90 in human BT474 cells assessed as decrease in CDK4 protein expression at 1.25 to 5 uM after 24 hrs by Western blot analysis; format: cell-based; how it was run: as §2
[10] = molecular target: T1, Heat shock protein HSP90 (Homo sapiens); experiment: Inhibition of HSP90 in human BT474 cells assessed as induction of HSP70 expression at 1.25 to 5 uM after 24 hrs by Western blot analysis; format: cell-based; how it was run: as §2
[11] = molecular target: T1, Heat shock protein HSP90 (Homo sapiens); experiment: Inhibition of HSP90 in human BT474 cells assessed as induction of HSP27 expression at 1.25 to 5 uM after 24 hrs by Western blot analysis; format: cell-based; how it was run: as §2
BT-474 [12] = experiment: Cell cycle arrest in human BT474 cells assessed as accumulation at subG1 phase at 2.5 uM after 16 hrs by propidium iodide-staining based FACS analysis (reference value: 0.81%); format: functional
BT-474 [13] = experiment: Cell cycle arrest in human BT474 cells assessed as accumulation at G0/G1 phase at 2.5 uM after 16 hrs by propidium iodide-staining based FACS analysis (reference value: 74.88%); format: functional
BT-474 [14] = experiment: Cell cycle arrest in human BT474 cells assessed as accumulation at S phase at 2.5 uM after 16 hrs by propidium iodide-staining based FACS analysis (reference value: 8.52%); format: functional
BT-474 [15] = experiment: Cell cycle arrest in human BT474 cells assessed as accumulation at G2/M phase at 2.5 uM after 16 hrs by propidium iodide-staining based FACS analysis (reference value: 15.79%); format: functional
BT-474 [16] = experiment: Cell cycle arrest in human BT474 cells assessed as accumulation at subG1 phase at 5 uM after 16 hrs by propidium iodide-staining based FACS analysis (reference value: 0.81%); format: functional
BT-474 [17] = experiment: Cell cycle arrest in human BT474 cells assessed as accumulation at G0/G1 phase at 5 uM after 16 hrs by propidium iodide-staining based FACS analysis (reference value: 74.88%); format: functional
BT-474 [18] = experiment: Cell cycle arrest in human BT474 cells assessed as accumulation at S phase at 5 uM after 16 hrs by propidium iodide-staining based FACS analysis (reference value: 8.52%); format: functional
BT-474 [19] = experiment: Cell cycle arrest in human BT474 cells assessed as accumulation at G2/M phase at 5 uM after 16 hrs by propidium iodide-staining based FACS analysis (reference value: 15.79%); format: functional
[20] = Half life of compound in toluene at 110 degreeC by HPLC analysis; format: physicochemical
How it was run: (§3)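 Thermostability in toluene at 110 °C or 60 °C followed by HPLC; half-life estimated.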

[21] = Drug metabolism in deionized water assessed as compound decomposition at 100 degreeC after 10 mins by HPLC analysis relative to control; format: physicochemical; settings: read-out: Drug metabolism
How it was run: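 Thermostability determined by HPLC after heating in deionized water at 100 °C for 10 min; decomposition recorded in percent.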

[22] = Stability of compound in pH 7.4 PBS at 37 degreeC after 12 hrs by HPLC analysis; format: physicochemical; settings: buffer, pH 7.4, 12 h
How it was run: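 Solution stability determined by HPLC after incubation in PBS pH 7.4 at 37 °C for 12 h.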

[23] = Stability of compound in DMSO at 4 degreeC after 4 weeks HPLC analysis; format: physicochemical; settings: 672 h
[24] = Half life of compound in toluene at 60 degreeC by HPLC analysis; format: physicochemical; how it was run: as §3
[25] = molecular target: Luciferin 4-monooxygenase (Photinus pyralis) (UniProt P08659); experiment: Inhibition of firefly luciferase activity using luciferin substrate at 10 uM after 30 mins by luminescence assay
Chain of Luciferin 4-monooxygenase (Photinus pyralis) (P08659 whole entry, the tested form may be a part): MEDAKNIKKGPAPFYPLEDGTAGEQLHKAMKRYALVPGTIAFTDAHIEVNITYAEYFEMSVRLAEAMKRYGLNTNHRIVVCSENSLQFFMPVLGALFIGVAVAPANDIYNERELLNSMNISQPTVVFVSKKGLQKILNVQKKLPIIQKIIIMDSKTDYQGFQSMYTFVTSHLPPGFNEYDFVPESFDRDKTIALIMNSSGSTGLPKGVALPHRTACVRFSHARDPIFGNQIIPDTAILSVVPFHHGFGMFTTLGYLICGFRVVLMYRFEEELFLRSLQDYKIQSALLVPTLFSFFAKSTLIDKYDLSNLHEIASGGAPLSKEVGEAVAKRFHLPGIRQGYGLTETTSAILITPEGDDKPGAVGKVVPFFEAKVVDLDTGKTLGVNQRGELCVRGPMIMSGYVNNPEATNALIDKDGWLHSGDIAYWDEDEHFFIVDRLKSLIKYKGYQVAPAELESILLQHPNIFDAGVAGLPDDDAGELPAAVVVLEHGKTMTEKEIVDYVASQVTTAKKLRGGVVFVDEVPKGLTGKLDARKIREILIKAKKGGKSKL

[26] = molecular target: Heat shock protein HSP 90-beta (Homo sapiens) (UniProt P08238); experiment: Inhibition of recombinant human Biotin-labeled N-terminal His/Avi-tagged HSP90beta C-terminal domain (527 to 724 residues) expressed in Escherichia coli interaction with GST-tagged Cyp40 at 500 uM after 30 mins by Alphascreen assay; how it was run: as §1

Q: With `CC(C)=CCC[C@]1(C)/C=C/[C@@H](OC(=O)C=C(C)C)[C@](C)(O)/C=C/C(=O)/C(CN2CCN(C)CC2)=C\C1` as the molecule, how does the IC50 (MCF7) read?
A: Its IC50 is 550 nM.

Q: And the IC50 (MDA-MB-468)?
A: Its IC50 is 760 nM.

Q: And the IC50 (SK-BR-3)?
A: Its IC50 is 1120 nM.

Q: And the inhibition [1]?
A: Its inhibition is “Active”.

Q: And the inhibition [2]?
A: Its inhibition is “inactive”.

Q: And the inhibition [3]?
A: The inhibition was “inactive”.

Q: What about the IC50 (SMMC-7721) of the same molecule?
A: The IC50 was 2940 nM.

Q: And the IC50 (A549)?
A: Its IC50 is 940 nM.

Q: What about the IC50 (HL-60) of the same molecule?
A: Its IC50 is 840 nM.

Q: What about the IC50 (SW480) of the same molecule?
A: Its IC50 is 800 nM.

Q: What about the inhibition (Oryctolagus cuniculus) of the same molecule?
A: The inhibition was “Active”.

Q: And the IC50 (HepG2)?
A: Its IC50 is 2260 nM.

Q: What about the IC50 (AGS) of the same molecule?
A: The IC50 was 860 nM.

Q: What about the IC50 (Huh-7) of the same molecule?
A: Its IC50 is 860 nM.

Q: And the IC50 (HeLa)?
A: Its IC50 is 590 nM.

Q: What about the IC50 (BT-474 [4]) of the same molecule?
A: Its IC50 is 2640 nM.

Q: What about the IC50 (BEAS-2B) of the same molecule?
A: Its IC50 is 2840 nM.

Q: What about the Activity (Danio rerio) of the same molecule?
A: The Activity was “Non-Toxic”.

Q: What about the inhibition [5] of the same molecule?
A: Its inhibition is “Active”.

Q: And the inhibition [6]?
A: The inhibition was “Active”.

Q: What about the inhibition [7] of the same molecule?
A: The inhibition was “Active”.

Q: What about the inhibition [8] of the same molecule?
A: The inhibition was “Active”.

Q: And the inhibition [9]?
A: The inhibition was “Active”.

Q: What about the inhibition [10] of the same molecule?
A: Its inhibition is “Active”.

Q: And the inhibition [11]?
A: Its inhibition is “Active”.

Q: And the Activity (BT-474 [12])?
A: Its Activity is 2.03%.

Q: What about the Activity (BT-474 [13]) of the same molecule?
A: Its Activity is 73.18%.

Q: What about the Activity (BT-474 [14]) of the same molecule?
A: The Activity was 5.3%.

Q: What about the Activity (BT-474 [15]) of the same molecule?
A: Its Activity is 19.49%.

Q: And the Activity (BT-474 [16])?
A: The Activity was 4.18%.

Q: What about the Activity (BT-474 [17]) of the same molecule?
A: The Activity was 61.89%.

Q: What about the Activity (BT-474 [18]) of the same molecule?
A: The Activity was 8.33%.

Q: What about the Activity (BT-474 [19]) of the same molecule?
A: Its Activity is 25.6%.

Q: And the half-life [20]?
A: The half-life was 5 min.

Q: What about the degraded at 10 min [21] of the same molecule?
A: The degraded at 10 min was 2.3%.

Q: And the Stability [22]?
A: The Stability was “Stable”.

Q: And the Stability [23]?
A: Its Stability is “Stable”.

Q: What about the half-life [24] of the same molecule?
A: Its half-life is 20 min.

Q: What about the inhibition [25] of the same molecule?
A: The inhibition was “inactive”.

Q: What does the source list for `CO[C@@H]1[C@@H](OC(N)=O)[C@@H](O)[C@H](Oc2ccc3c(O)c(NC(=O)c4ccc(O)c(CC=C(C)C)c4)c(=O)oc3c2C)OC1(C)C`?
A: inhibition [1]: Active; inhibition [26]: Active
